Assay results published in ChEMBL document CHEMBL4513216, “Probing the Open Global Health Chemical Diversity Library for Multistage-Active Starting Points for Next-Generation Antimalarials” (ACS Infect Dis, 2020).

Assay: Toxicity liver stage against HepG2, at 10uM
Assay type: cell-based
Set-up: test concentration 10 uM, cell line HepG2-A16-CD81EGFP
Conditions: human, HepG2-A16-CD81EGFP cells; read-out: INHIBITION
Outline: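 Uninfected HepG2-A16-CD81EGFP cells, 3 × 10^3 per well, 1536-well, plated on prespotted compound at 10 μM final, parasite-free screening media added to match infected plates; puromycin 10 μM positive, DMSO 0.5% negative; run in parallel with 48 h PbLuc assay at 37 °C, 5% CO2; viability by CellTiter-Glo luminescence, normalized to controls.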
Molecule `COc1ccc(-c2cn3c(n2)CO[C@@H](CNCc2nccn2C)C3)cc1` has a cytotoxicity at 10 µM of -0.765%.
For `O=S1(=O)c2cccnc2OC(COc2ccccc2)CN1CC1CC1` (centres undefined), the cytotoxicity at 10 µM was -3.24%.
Molecule `CCCN1CCc2nc(SCc3c(C)cc(C)cc3C)[nH]c(=O)c2C1` has a cytotoxicity at 10 µM of -2.33%.
Molecule `O=C(CCc1ccccc1)N1C[C@H]2CCN[C@H]2C1` has a cytotoxicity at 10 µM of -4.22%.
With `O=C1N(Cc2ccncc2)CCC12CCCNC2` (centres undefined) the cytotoxicity at 10 µM was 4.26%.
Molecule `CN1CCN(C(=O)c2cccn2C)Cc2cccnc21` has a cytotoxicity at 10 µM of 5.73%.
Molecule `CCOc1ccc(-c2cc(=O)n3c(n2)CCCCC3)cc1` has a cytotoxicity at 10 µM of 5.36%.
With `Cc1csc(NC(=O)C(C)Oc2ccc3c(c2)OCO3)n1` (centres undefined) the cytotoxicity at 10 µM was 8.06%.
With `CCn1cc(NC(=O)C2CCC(=O)N2Cc2ccc(C)o2)cn1` (centres undefined) the cytotoxicity at 10 µM was -2.92%.
`Cc1cn[nH]c1C1COCCN1C(=O)c1ccc2[nH]nnc2c1` (centres undefined) showed a cytotoxicity at 10 µM of 2.73%.
For `CSc1nnc(C2CCN(C(=O)N3CCCC3)CC2)n1C`, the cytotoxicity at 10 µM was 2.11%.
`c1cnc2c(CN3CCCCC3c3ccncn3)cnn2c1` (centres undefined) gave a cytotoxicity at 10 µM of -10.2%.
Molecule `CN1CCN(c2ncccn2)CC(C(=O)N(C)C)C1` (centres undefined) has a cytotoxicity at 10 µM of 0.651%.
With `Oc1cc(C2CCCCN2C2CCCC2)nc(-c2ccncc2)n1` (centres undefined) the cytotoxicity at 10 µM was 5.94%.
Molecule `COc1cccc(CNCc2nc3ccccc3c(=O)[nH]2)c1` has a cytotoxicity at 10 µM of 1.26%.
For `CO[C@H]1CN(S(=O)(=O)c2ccc(C)cc2)C[C@@]12CCCO2`, the cytotoxicity at 10 µM was -0.479%.
In the case of `CCn1ccc2ccnc(CC3CN(C(=O)c4ccc(F)cc4)C3)c21`, the cytotoxicity at 10 µM is reported as -3.3%.
For `CC(=O)N1CCN([C@@H]2CC[C@@H](NC(=O)c3cncc(C)c3)[C@H]2O)CC1`, the cytotoxicity at 10 µM was 2.6%.
In the case of `COc1ccc(Br)cc1SCCC(N)=O`, the cytotoxicity at 10 µM is reported as 7.72%.
For `Cc1ccc(C(=O)Nc2cc(C(N)=O)ccc2CN(C)C)cc1Cl`, the cytotoxicity at 10 µM was 18.5%.
Molecule `Cc1cc(CN(C)Cc2cnc3c(c2)c(C)nn3C)no1` has a cytotoxicity at 10 µM of 0.995%.
In the case of `Cn1cc(S(=O)(=O)NCC(C)(O)c2ccsc2)cn1` (centres undefined), the cytotoxicity at 10 µM is reported as 22.1%.
Molecule `COC(=O)c1ccc(CN2CCC(c3n[nH]c(C)n3)CC2)s1` has a cytotoxicity at 10 µM of -2.87%.
For `CNC(=O)c1cccc(CN2CCC(N(C)Cc3nnc(C)o3)C2)c1` (centres undefined), the cytotoxicity at 10 µM was 8.75%.
`Cc1cnn(C2CCCN(C(=O)CN(C)c3cnccn3)C2)c1` (centres undefined) gave a cytotoxicity at 10 µM of -8.73%.
`Cc1cc(C(C)(O)CNC(=O)CCn2ccnc2C(C)C)c(C)o1` (centres undefined) gave a cytotoxicity at 10 µM of 4.27%.
`COc1ccc(Oc2ncccc2NC(=O)N2CC[C@H](O)C2)cc1` showed a cytotoxicity at 10 µM of 1.7%.
`CC(C(=O)NC1(C#N)CCCCC1)N1CCc2c(ncn2C2CC2)C1` (centres undefined) gave a cytotoxicity at 10 µM of 7.66%.
Molecule `Cc1cccc(NCCNc2ccc(C#N)cn2)n1` has a cytotoxicity at 10 µM of 18%.
`CC1CN(c2ccc(NC(=O)Cn3cccn3)cc2)CCO1` (centres undefined) gave a cytotoxicity at 10 µM of 3.94%.
`CC(CNC(=O)N1CCS(=O)(=O)CC1)Cc1cccs1` (centres undefined) showed a cytotoxicity at 10 µM of -9.47%.
`CSc1nsc(NC(=O)N2CCc3ccccc3C2)n1` showed a cytotoxicity at 10 µM of 11.3%.
`CCCc1ccc(S(=O)(=O)NC(=O)CCc2cscn2)cc1` gave a cytotoxicity at 10 µM of 1.12%.
In the case of `Cc1cc(C)n(CC2CCCN2C(=O)c2ccc3[nH]c(=O)[nH]c3c2)n1` (centres undefined), the cytotoxicity at 10 µM is reported as 3.18%.
For `CS(=O)(=O)CCn1ccc(NC(=O)Cc2cccc(Cl)c2)n1`, the cytotoxicity at 10 µM was -3.36%.
Work on `O=S(=O)(NCCN1CCOCC1)c1cncc(Cl)c1` yielded a cytotoxicity at 10 µM of 2.77%.
In the case of `CC(=O)c1c[nH]c(C(=O)N2CCN(C(C(N)=O)c3ccccc3)CC2)c1` (centres undefined), the cytotoxicity at 10 µM is reported as 8.61%.
`Cc1nc(C2(NCc3cc(C#N)ccc3F)CCCCC2)no1` gave a cytotoxicity at 10 µM of 9.68%.
Work on `CNC(=O)N(Cc1c(F)cccc1F)C1CCCC1` yielded a cytotoxicity at 10 µM of 8.23%.
`CC1CCN(c2ccnc3ccc(Br)cc23)CC1` showed a cytotoxicity at 10 µM of 15.4%.
`CC(C)CNC(=O)CNC(=O)NCC(O)c1ccc2ccccc2c1` (centres undefined) showed a cytotoxicity at 10 µM of -2.52%.
`N#Cc1cccc(S(=O)(=O)N2CC(CC(=O)O)c3ccccc32)c1` (centres undefined) showed a cytotoxicity at 10 µM of -1.11%.
Work on `CC(C(=O)N(C)Cc1nnc2n1CCC2)S(C)(=O)=O` (centres undefined) yielded a cytotoxicity at 10 µM of -6.56%.
Work on `CN1CCN(S(=O)(=O)c2cccnc2)c2cnccc21` yielded a cytotoxicity at 10 µM of -0.376%.
With `CN(CC(=O)NC(Cc1ccccc1)C1CCCC1)S(C)(=O)=O` (centres undefined) the cytotoxicity at 10 µM was 15.1%.
In the case of `COC(=O)N1CCN(CCCc2nnnn2-c2ccccc2)CC1`, the cytotoxicity at 10 µM is reported as 14%.
`CC(C)(C)Oc1ccc(NCC(=O)NCc2ccco2)cc1` gave a cytotoxicity at 10 µM of 2.21%.
With `Cn1ncnc1NCc1ccccc1Cl` the cytotoxicity at 10 µM was -8.04%.
In the case of `O=C(NCC1(O)CCOC1)c1ccccc1Cl` (centres undefined), the cytotoxicity at 10 µM is reported as -40.3%.
For `O=C(Nc1cccnn1)NC(CCCO)c1ccccc1` (centres undefined), the cytotoxicity at 10 µM was -0.908%.
Molecule `Cc1cc(CCC(=O)N2CCC(O)CC2)ccc1Br` has a cytotoxicity at 10 µM of -4.3%.
Molecule `COCCC(=O)N1CCC2(COCc3cnc(-c4ccccc4)nc32)C1` (centres undefined) has a cytotoxicity at 10 µM of 3.6%.
In the case of `O=C(C1CCC1)N1CCn2c(COc3ncccn3)nnc2C1`, the cytotoxicity at 10 µM is reported as 3.09%.
For `CS(=O)(=O)N1CCc2[nH]cnc2C12CCN(C(=O)c1ccc[nH]1)CC2`, the cytotoxicity at 10 µM was -1.42%.
For `Cc1ccc2nc(C)cc(C(=O)NCc3csc(N(C)C)n3)c2c1`, the cytotoxicity at 10 µM was 1.21%.
Work on `Cc1nc2c(c(N3CCCOCC3)n1)CCN(C(=O)N1CCCC1)CC2` yielded a cytotoxicity at 10 µM of 9.2%.
`COc1ccc(C(=O)N2CCC(c3nccn3C(C)C)CC2)cc1OC` showed a cytotoxicity at 10 µM of 1.52%.
`Cc1cc(CNC(=O)C2CC(=O)N(CCN(C)C)C2)cc(C)n1` (centres undefined) gave a cytotoxicity at 10 µM of 3.05%.
`CC(C)c1noc(C2CC(=O)N(CCN(C)C)C2)n1` (centres undefined) gave a cytotoxicity at 10 µM of -8.25%.
Work on `COCCN(Cc1ccncc1)C(=O)CCSCc1ccc(F)cc1` yielded a cytotoxicity at 10 µM of 0.807%.
Work on `CCCc1nnc(NCCc2noc(C3CC3)n2)o1` yielded a cytotoxicity at 10 µM of 0.0902%.
Molecule `CCCn1ccnc1CN1C[C@@H](CN2CCCN(C)CC2)[C@@H](CO)C1` has a cytotoxicity at 10 µM of 2.81%.
In the case of `CN1CCC(NN2CCN(C)CC2)CC1`, the cytotoxicity at 10 µM is reported as -2.76%.
Molecule `O=C(c1cccc(Oc2ccccc2)c1)N1CCCC(O)(CO)CC1` (centres undefined) has a cytotoxicity at 10 µM of -3.17%.
`CN(C)C(=O)CN1CCC(c2nnc(Cn3cccn3)n2C2CC2)CC1` showed a cytotoxicity at 10 µM of -6.65%.
`O=C1NC[C@@]2(C(=O)O)CN(Cc3cccc(CN4CCOCC4)c3)C[C@@H]12` showed a cytotoxicity at 10 µM of -7.98%.
For `COc1ccc(CCN2CCCC(CN(C)Cc3[nH]cnc3C)C2)cc1` (centres undefined), the cytotoxicity at 10 µM was -11.7%.
`Cc1nc(N(C)C)ncc1C(=O)N(Cc1ccncc1)CC1CCCO1` (centres undefined) showed a cytotoxicity at 10 µM of -1.59%.
In the case of `Cc1cccnc1CC(C)N(C)Cc1cccs1` (centres undefined), the cytotoxicity at 10 µM is reported as -12.4%.
With `Cc1ccc(C(=O)O)c(N2CC(C)(C)[C@@](C)(O)C2)n1` the cytotoxicity at 10 µM was 4.5%.
`CNc1cc(CCNC(=O)c2cccnc2)nc(-c2ccncc2)n1` gave a cytotoxicity at 10 µM of 1.52%.
In the case of `CC(c1ccccc1Cl)N(C)Cc1nc2c(cnn2C)c(=O)[nH]1` (centres undefined), the cytotoxicity at 10 µM is reported as -5.19%.
`CCn1ccnc1CN1CCCN(C(=O)c2ccnn2C)CC1` gave a cytotoxicity at 10 µM of -5.39%.
With `Cc1cccc(NS(=O)(=O)c2cc(C(=O)O)oc2C)c1Cl` the cytotoxicity at 10 µM was -14.6%.
In the case of `Cc1nc(C)c(CC(=O)Nc2ncc(C)s2)c(=O)[nH]1`, the cytotoxicity at 10 µM is reported as -5.49%.
In the case of `CC(C)c1ncc2c(n1)CN(Cc1cccc(C#N)c1)CC2`, the cytotoxicity at 10 µM is reported as -9.03%.
Molecule `Cn1cc(C2CCCN2Cc2csc(-c3ccsc3)n2)cn1` (centres undefined) has a cytotoxicity at 10 µM of -8.21%.
Work on `COc1ccc(CCN2CCCC2Cn2nc(C)nc2C)cc1` (centres undefined) yielded a cytotoxicity at 10 µM of -7.16%.
For `O=C1CC2(CCNCC2)C(=O)N1Cc1ccc(F)cc1`, the cytotoxicity at 10 µM was 6.68%.
In the case of `Cc1cc(C)nc(NCCC(=O)NCCn2ccnc2C)n1`, the cytotoxicity at 10 µM is reported as 2.77%.
`CN(C)CCCNCCC(c1ccccc1)C1CCOC(C)(C)C1` (centres undefined) gave a cytotoxicity at 10 µM of -7.91%.
Molecule `COCCN1CCC2(CC1)CC(NC(=O)C1CC1)c1ccccc1O2` (centres undefined) has a cytotoxicity at 10 µM of 1.67%.
With `CCCNCc1cn(Cc2ccccc2)nc1-c1cccnc1` the cytotoxicity at 10 µM was 5.13%.
With `CNC(=O)[C@@H]1C[C@H]2CN(C(=O)c3ccco3)C[C@H]2N1C(C)C` the cytotoxicity at 10 µM was -1.84%.
